In series [1] the target is T1, AChE (Electrophorus electricus, UniProt O42275). In words: biochemical. Set-up: species or system Electric Eel. The following applies: for inhibition at 50 µM: 0.25 h, read-out: Inhibition ratios for AChE.
The target in series [2] is BChE (Equus caballus, UniProt P81908). Kind of series: BChE inhibition, modified Ellman method. The class given is biochemical, equine. The following applies: for inhibition at 50 µM: 0.25 h, read-out: Inhibition ratios for BChE. For orientation: Ellman's reagent forms a yellow product with free thiols.
Series [3] deals with HepG-2 cells. In words: MTT assay of HepG-2 cell viability. Type of series: cell-based, human. The following applies: for Inhibition ratios for HepG-2 cell viability: 10 μmol/L compound, 48 h, mean of three independent experiments; for Effect on HepG-2 cell viability (in words): 10 μmol/L. The gist of the method:
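HepG-2 cells were kept at 37 °C under 5% CO2 and seeded at 5×10^3 cells/well. After 12 h, test compound was added at 10 µmol/L for 48 h. Viability was read by MTT conversion to purple formazan, and the inhibition rate was calculated against untreated cells set as 100%.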
A general note: Tetrazolium dyes change colour on reduction, which living cells bring about.

Series [4] deals with T1, AChE. In words: Kinetic characterization of AChE inhibition. The following applies: Lineweaver–Burk plots. The class given is biochemical, Electric Eel. The method in brief: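 Acetylthiocholine hydrolysis by AChE was measured at six substrate concentrations in 0.1 mol/L KH2PO4/K2HPO4 buffer, pH 8.0, with DTNB. Test compound was pre-incubated with the enzyme for 15 min at 37 °C before substrate was added. Absorbance was read at 412 nm, and a parallel no-inhibitor control was run.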

Series [5] can be described thus: Metal-chelating study by UV-Vis spectrometry. Type of series: physicochemical. The method in brief: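 Test compound (20 μmol/L final) was incubated in water for 30 min at room temperature, alone or with CuSO4, FeCl3 or ZnCl2 (each 20 μmol/L final). UV-Vis absorption spectra were then recorded from 200 to 500 nm.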

Chain of BChE (P81908 whole entry): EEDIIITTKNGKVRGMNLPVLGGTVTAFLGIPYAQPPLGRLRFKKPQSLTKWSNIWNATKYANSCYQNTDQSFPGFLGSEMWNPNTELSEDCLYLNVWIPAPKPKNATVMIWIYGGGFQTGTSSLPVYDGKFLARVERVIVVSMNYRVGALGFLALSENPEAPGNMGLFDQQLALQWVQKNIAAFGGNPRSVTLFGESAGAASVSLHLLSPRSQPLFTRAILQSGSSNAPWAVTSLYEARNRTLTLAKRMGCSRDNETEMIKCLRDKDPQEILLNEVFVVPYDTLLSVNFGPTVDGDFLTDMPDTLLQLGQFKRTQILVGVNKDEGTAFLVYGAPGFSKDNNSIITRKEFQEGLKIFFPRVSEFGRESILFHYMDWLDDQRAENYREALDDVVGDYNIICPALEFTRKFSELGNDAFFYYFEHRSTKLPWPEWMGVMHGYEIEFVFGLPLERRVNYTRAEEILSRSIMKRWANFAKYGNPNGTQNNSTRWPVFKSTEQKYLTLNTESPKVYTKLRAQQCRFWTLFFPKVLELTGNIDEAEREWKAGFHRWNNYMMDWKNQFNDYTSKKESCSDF
T1 sequence (O42275 24-633): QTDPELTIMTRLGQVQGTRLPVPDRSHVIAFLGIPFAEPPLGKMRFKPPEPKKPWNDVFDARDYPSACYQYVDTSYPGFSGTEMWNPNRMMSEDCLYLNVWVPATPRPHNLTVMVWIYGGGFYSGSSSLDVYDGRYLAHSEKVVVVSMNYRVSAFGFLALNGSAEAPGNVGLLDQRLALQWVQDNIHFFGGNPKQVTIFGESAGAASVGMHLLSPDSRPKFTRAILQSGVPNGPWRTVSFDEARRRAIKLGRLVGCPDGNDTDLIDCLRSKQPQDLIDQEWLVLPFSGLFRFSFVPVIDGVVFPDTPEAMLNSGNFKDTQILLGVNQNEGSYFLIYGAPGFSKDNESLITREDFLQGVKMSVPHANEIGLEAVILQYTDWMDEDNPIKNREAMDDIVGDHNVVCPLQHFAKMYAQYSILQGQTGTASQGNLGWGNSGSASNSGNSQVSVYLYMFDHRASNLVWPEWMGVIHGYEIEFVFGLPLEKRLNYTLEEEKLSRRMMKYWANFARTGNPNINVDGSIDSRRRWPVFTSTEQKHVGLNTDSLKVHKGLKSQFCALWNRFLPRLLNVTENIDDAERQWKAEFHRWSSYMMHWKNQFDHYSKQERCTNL

As for `CCCCNC(=O)COc1cc(O)c2c(=O)c(-c3ccc(O)cc3)coc2c1` [Compound 4a, N-butyl-2-(5-hydroxy-3-(4-hydroxyphenyl)-4-oxo-4H-chromen-7-yloxy)acetamide], the inhibition at 50 µM in series [1] amounted to 7.88 ± 3.58%; in series [2] it was 1.19 ± 0.59%. For the same molecule, in series [3], the “Inhibition ratios for HepG-2 cell viability” value amounted to 6.40%.
With `CN(C)CCNC(=O)COc1cc(O)c2c(=O)c(-c3ccc(O)cc3)coc2c1.Cl` [Compound 4b, N-(2-(dimethylamino)ethyl)-2-(5-hydroxy-3-(4-hydroxyphenyl)-4-oxo-4H-chromen-7-yloxy)acetamide hydrochloride], in series [1], it took 2.75 ± 0.28 µM to reach half-maximal inhibition (IC50) and the inhibition at 50 µM worked out at 90.4 ± 1.23%. Besides, in series [2], the half-maximal inhibitory concentration (IC50) was greater than 50 µM and the inhibition at 50 µM came to 26.1 ± 2.52%. The “Inhibition type of AChE” value in series [4] was “mixed-type inhibition”. Also, the “Metal-chelating ability (overall)” value in series [5] was “potent metal-chelating ability”. Moreover, the “Chelation of Cu^2+ (UV-Vis spectrum change)” value in series [5] (20 μmol/L compound, 20 μmol/L Cu^2+, in water) is “poor chelating ability”. Besides, in series [3], the “Effect on HepG-2 cell viability (in words)” value is “no obvious effect on cell viability” and the “Inhibition ratios for HepG-2 cell viability” value is reported as 1.53%.
As to `Cl.NCCCNC(=O)COc1cc(O)c2c(=O)c(-c3ccc(O)cc3)coc2c1` [Compound 4c, N-(3-aminopropyl)-2-(5-hydroxy-3-(4-hydroxyphenyl)-4-oxo-4H-chromen-7-yloxy)acetamide hydrochloride], the inhibition at 50 µM was 37 ± 2.07% in series [1] and 13.8 ± 1.05% in series [2]. In addition, in series [3], the “Inhibition ratios for HepG-2 cell viability” value is 14.57%.
With `Cl.NCCCCNC(=O)COc1cc(O)c2c(=O)c(-c3ccc(O)cc3)coc2c1` [Compound 4d, N-(4-aminobutyl)-2-(5-hydroxy-3-(4-hydroxyphenyl)-4-oxo-4H-chromen-7-yloxy)acetamide hydrochloride], the inhibition at 50 µM in series [1] came to 34.5 ± 2.76%; in series [2], 9.02 ± 0.23%. In addition, the “Inhibition ratios for HepG-2 cell viability” value in series [3] is 1.17%.
The like results for `Cl.O=C(COc1cc(O)c2c(=O)c(-c3ccc(O)cc3)coc2c1)NCCCCN1CCNCC1` [Compound 4e, 2-(5-hydroxy-3-(4-hydroxyphenyl)-4-oxo-4H-chromen-7-yloxy)-N-(4-(piperazin-1-yl)butyl)acetamide hydrochloride] were, in that order, 19.3 ± 1.87%, 11.7 ± 0.82% and 8.51%.
In the case of `Cl.NCCCNCCCNC(=O)COc1cc(O)c2c(=O)c(-c3ccc(O)cc3)coc2c1` [Compound 4f, N-(3-(3-aminopropylamino)propyl)-2-(5-hydroxy-3-(4-hydroxyphenyl)-4-oxo-4H-chromen-7-yloxy)acetamide hydrochloride], the values for the inhibition at 50 µM in series [1] and in series [2] were 10.2 ± 0.44% and 9.52 ± 1.48%, respectively. Besides, the “Inhibition ratios for HepG-2 cell viability” value in series [3] turned out to be 11.74%.
`Cl.NCCCNCCCCNC(=O)COc1cc(O)c2c(=O)c(-c3ccc(O)cc3)coc2c1` [Compound 4g, N-(4-(3-aminopropylamino)butyl)-2-(5-hydroxy-3-(4-hydroxyphenyl)-4-oxo-4H-chromen-7-yloxy)acetamide hydrochloride]: the inhibition at 50 µM in series [1] came to 16.5 ± 1.36%; in series [2], 17.9 ± 2.83%. For the same molecule, in series [3], the “Inhibition ratios for HepG-2 cell viability” value was 16.72%.
Turning to `Cl.NCCCCNCCCCNC(=O)COc1cc(O)c2c(=O)c(-c3ccc(O)cc3)coc2c1` [Compound 4h, N-(4-(4-aminobutylamino)butyl)-2-(5-hydroxy-3-(4-hydroxyphenyl)-4-oxo-4H-chromen-7-yloxy)acetamide hydrochloride], in series [1], 46.6 ± 3.87 µM corresponded to half-maximal inhibition (IC50) and the inhibition at 50 µM stood at 51 ± 0.55%. In series [2], the IC50 is greater than 50 µM and the inhibition at 50 µM came to 39.2%. The “Inhibition ratios for BChE” value in series [2] (50 μmol/L compound, mean±SEM of two experiments, BChE from equine serum) came to 39.20±5.64%. In series [3], the “Effect on HepG-2 cell viability (in words)” value is given as “no obvious effect on cell viability” and the “Inhibition ratios for HepG-2 cell viability” value was 16.30%.
For `O=c1c(-c2ccc(O)cc2)coc2cc(O)cc(O)c12` [Genistein, reference compound], the IC50 in series [1] and in series [2] was greater than 100 µM in each case. Further, the inhibition at 100 µM in series [1] (read-out: Inhibition of AChE activity) is less than 50%.
As for `Nc1c2c(nc3ccccc13)CCCC2` [Tacrine, reference compound], the “Inhibition ratios for HepG-2 cell viability” value in series [3] is recorded as 57.35%.

For orientation: IC50 means the concentration that gives 50% inhibition.
